# Read-outs that look alike come from different tables or passages of the source.
# Experiments:
# [1] = assay type: in vivo; details: mouse, 10 mg/kg
# In short: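 Dosing was 10 mg/kg, s.c. or i.p. by compound, with sparse sampling of plasma and brain. Total drug measured by LC-MS/MS was multiplied by fraction unbound to give free concentrations. Fraction unbound came from 5 μM compound incubated in mouse plasma or brain homogenate by rapid equilibrium dialysis. Parameters were derived by noncompartmental analysis, with terminal half-life by best fit.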
# [2] = Fraction unbound by rapid equilibrium dialysis; assay type: in vitro ADME; details: mouse
# [3] = system: narcoleptic male orexin/tTA; TetO-DTA mice; assay: EEG/EMG sleep/wake and cataplexy scoring after dosing before dark onset; assay type: in vivo, mouse; details: for Latency to NREM sleep / Latency to REM sleep: vs vehicle; for Wake bout duration, treatment effect: 6-h recording; for REM/NREM ratio: entire 6-h recording; for Wake bout duration: first post-dosing hour (ZT13); for Compensatory NREM sleep after increased wakefulness: hours after the first post-dosing hour
# In short: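 Crossover in telemetered male DTA mice (n = 7) given 1, 3 or 10 mg/kg s.c. or i.p., or the matching vehicle, 15 min before ZT12, ≥3 d between doses. EEG/EMG were scored for 6 h as hourly and cumulative time per state and as bouts. NREM latency ran from dosing to the first 6 consecutive NREM epochs; REM latency to the first 3 REM epochs. Analysis used 1-way ANOVA or 2-way RM ANOVA (treatment × time), with Holm-Sidak vs vehicle.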
# [4] = system: narcoleptic male orexin/tTA; TetO-DTA mice; assay: EEG spectral power analysis; assay type: in vivo, mouse
# In short: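 Male orexin/tTA;TetO-DTA mice (n = 7) with subcutaneous EEG/EMG telemeters received vehicle or 1, 3 or 10 mg/kg (s.c. or i.p. by compound, 10 mL/kg) 15 min before light offset at ZT12. Design was repeated measures in balanced order, ≥3 d apart. Normalized EEG spectra were taken in 0.122 Hz bins and bands: delta 0.5–4, theta 4–9, alpha 9–12, beta 12–30, low gamma 30–60, high gamma 60–100 Hz. Each state needed ≥3 animals. Analysis was 2-way RM ANOVA with Holm-Sidak.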
# [5] = system: narcoleptic male orexin/tTA; TetO-DTA mice; assay: Gross motor activity, running wheel activity and subcutaneous temperature; assay type: in vivo, mouse; details: for Number of running bouts: ZT13
# In short: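 Gross motor activity came from the implanted subcutaneous telemeter, alongside home-cage running-wheel activity and bouts and subcutaneous temperature, analysed per ZT hour after dosing. Male DTA mice (n = 7), adapted ≥2 weeks to wheels, handling and dosing, received vehicle or 1, 3 or 10 mg/kg s.c. or i.p. 15 min before ZT12 in repeated-measures order. Analysis was 2-way RM ANOVA (treatment × time) with Holm-Sidak.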
# [6] = system: healthy sleep-deprived adults; details: Phase 1; ref Evans et al., 2019; cited from earlier work
# wild-type mice = details: subcutaneous; ref Yukitake et al., 2019; cited from earlier work
# [7] = system: narcoleptic OX2R knockout (KO) mice; details: subcutaneous; ref Yukitake et al., 2019; cited from earlier work
# [8] = system: Hcrt peptide-deficient and Hcrt neuron-ablated mice; details: ref Irukayama-Tomobe et al., 2017; cited from earlier work
# [9] = system: Hcrt receptor-deficient mice; details: ref Irukayama-Tomobe et al., 2017; cited from earlier work
# [10] = system: Hcrt-deficient, Hcrt neuron-ablated and wild-type mice; details: peripheral administration; ref Irukayama-Tomobe et al., 2017; cited from earlier work
# [11] = first hour, all doses 1–10 mg/kg s.c.
# [12] = first post-dosing hour, all doses s.c.
# [13] = second post-dosing hour, 10 mg/kg s.c.
# [14] = first post-dosing hour (ZT13), all doses s.c.
# [15] = first post-dosing hour (ZT13), 3 and 10 mg/kg i.p.
compound,measurement,setting,value
"COC(=O)N1CCC[C@H](NS(C)(=O)=O)[C@@H]1CO[C@H]1CC[C@@H](c2ccccc2)CC1 [TAK-925, Methyl (2R,3S)-3-[(methylsulfonyl)amino]-2-{[(cis-4-phenylcyclohexyl)oxy]methyl}piperidine-1-carboxylate]",Cmax,"[1]; brain, sc",20 ng/g
same,Tmax,"[1]; brain, sc",10 min
same,half-life,"[1]; brain, sc",53 min
same,AUC(0-t),"[1]; plasma, sc",335 ng·h/mL
same,Cmax,"[1]; plasma, sc",160 ng/mL
same,Tmax,"[1]; plasma, sc",10 min
same,half-life,"[1]; plasma, sc",36 min
same,fraction unbound at 5 μM,[2]; mouse brain homogenate,0.077
same,fraction unbound at 5 μM,[2]; mouse plasma,0.107
same,Duration of the reduction of Wake bouts,[3]; 10 mg/kg s.c.,up to 3 h
same,Cumulative time in Cataplexy,"[3]; 10 mg/kg s.c., p = 1.74 × 10^−4",suppression of Cataplexy
same,Latency to NREM sleep,"[3]; 1, 3 and 10 mg/kg s.c.",delayed NREM sleep onset
same,"Effects on arousal states (Wake, NREM, REM) across the 6-h recording",[3]; 1–10 mg/kg s.c.,transitory
same,"NREM bout duration, post hoc test per dose",[3]; 1–10 mg/kg s.c.,did not identify any specific dose
same,"REM bout duration, post hoc test per dose",[3]; 1–10 mg/kg s.c.,did not identify any specific dose
same,Latency to REM sleep,"[3]; all doses (1, 3, 10 mg/kg s.c.)",delayed REM sleep
same,"Wake bout duration, treatment effect",[3]; all doses s.c.,significant treatment effects
same,REM/NREM ratio,[3]; s.c.,unchanged
same,Hourly amount of Cataplexy,[3]; [11],eliminated
same,Hourly amount of NREM sleep,[3]; [11],eliminated
same,Hourly amount of REM sleep,[3]; [11],eliminated
same,Hourly amount of Wake,[3]; [11],caused continuous wakefulness
same,Wake bout duration,[3]; all doses s.c.,increased Wake bout duration
same,Number of bouts of Cataplexy,[3]; [12],reduced the number of bouts
same,Number of bouts of NREM,[3]; [12],reduced the number of bouts
same,Number of bouts of REM,[3]; [12],reduced the number of bouts
same,Number of bouts of Wake,[3]; [12],reduced the number of bouts
same,Number of Cataplexy bouts,"[3]; first two hours, all doses s.c.",reduced the number of Cataplexy bouts
same,Compensatory NREM sleep after increased wakefulness,[3]; s.c.,no compensatory increase in NREM sleep
same,Number of Wake bouts across the entire 6-h recording,"[3]; only 10 mg/kg s.c., p = 0.013",reduced the number of Wake bouts
same,Percent time in Cataplexy across the 6-h recording,[3]; only the highest dose (10 mg/kg s.c.),reduced Cataplexy across the entire 6-h recording period
same,REM sleep rebound after early suppression,"[3]; s.c., ZT16, 4 hours post-treatment",rebound that reached significance at ZT16
same,Cumulative time in REM sleep,"[3]; s.c., first two hours after dosing, followed by a later rebound",significant suppression of REM sleep
same,Increase of Wake bout duration,"[3]; second post-dosing hour (ZT14), highest dose s.c.",continued into the second post-dosing hour
same,Hourly amount of Cataplexy,[3]; [13],reduction of Cataplexy continued into the second post-dosing hour
same,High gamma EEG power during Wake across the entire recording period,"[4]; 10 mg/kg s.c., p = 0.02",significantly increased high gamma
same,Waking EEG high gamma power,"[4]; ZT13, 1 mg/kg s.c.",significantly increased high gamma power
same,"Waking EEG spectral power in alpha, low gamma and high gamma","[4]; ZT13, 3 and 10 mg/kg s.c.",significantly increased spectral power in all three bandwidths
same,NREM EEG delta power,"[4]; ZT14, 1 mg/kg s.c.",increased NREM delta
same,NREM EEG spectral power,"[4]; ZT14, 10 mg/kg s.c.",increased spectral power during ZT14 for all EEG bands except for low gamma
same,"Waking EEG high gamma power, persistence of effect",[4]; [13],continued into the second post-dosing hour
same,Number of running bouts,[5]; all doses s.c.,more running bouts
same,Running wheel activity,"[5]; ZT17, 10 mg/kg s.c.",Reduced running wheel activity
same,Gross motor activity,"[5]; ZT17, highest dose s.c.",reduced gross motor activity
same,Running wheel activity,"[5]; ZT18, 10 mg/kg s.c.",increase at ZT18
same,Running wheel activity,"[5]; first post-dosing hour (ZT13), 1 mg/kg s.c.",significantly increased running wheel activity
same,Gross motor activity,[5]; [14],significantly increased motor activity
same,Subcutaneous temperature (Tsc),[5]; [14],significantly increased Tsc
same,Ability to maintain wakefulness,[6],improved individuals’ ability to maintain wakefulness
same,Tolerability,[6],well-tolerated
same,Wakefulness,wild-type mice,wake-promoting
same,Wakefulness,[7],but not in narcoleptic OX2R knockout (KO) mice
COc1ccc(-c2cccc(C(=O)N(C)C)c2)cc1S(=O)(=O)Nc1cccc(NCCNC(=O)c2ccccc2N(C)C)c1 [YNT-185],Sleep onset REM periods (SOREMs),[8],reduced sleep onset REM periods (SOREMs)
same,Sleep onset REM periods (SOREMs),[9],but not in Hcrt receptor-deficient mice
same,Wakefulness,[10],promoted wakefulness
"CCNC(=O)N1CCC[C@H](NS(C)(=O)=O)[C@@H]1CO[C@H]1CC[C@@H](C(C)C)CC1 [ARN-776, (2R,3S)-N-ethyl-2-{[(cis-4-isopropylcyclohexyl)oxy]methyl}−3-[(methylsulfonyl)amino]piperidine-1-carboxamide]",Cmax,"[1]; brain, ip",13 ng/g
same,Tmax,"[1]; brain, ip",10 min
same,half-life,"[1]; brain, ip",38 min
same,AUC(0-t),"[1]; plasma, ip",191 ng·h/mL
same,Cmax,"[1]; plasma, ip",326 ng/mL
same,Tmax,"[1]; plasma, ip",10 min
same,half-life,"[1]; plasma, ip",125 min
same,fraction unbound at 5 μM,[2]; mouse brain homogenate,0.121
same,fraction unbound at 5 μM,[2]; mouse plasma,0.176
same,Number of Wake bouts across the entire 6-h recording,[3]; 3 mg/kg (p = 0.03) and 10 mg/kg (p = 0.002) i.p.,significantly reduced the number of Wake bouts
same,Cataplexy bout duration,"[3]; 3 mg/kg i.p., p = 0.046",modest effect
same,Cumulative time in Wake,"[3]; 10 mg/kg i.p., post hoc p = 0.005",significant effects
same,Cumulative time in NREM sleep,"[3]; 10 mg/kg i.p., post hoc p = 0.028",significant effects
same,Latency to REM sleep,[3]; 10 mg/kg i.p.,delayed REM sleep
same,"NREM bout duration, post hoc test per dose",[3]; 1–10 mg/kg i.p.,did not identify any specific dose
same,"REM bout duration, post hoc test per dose",[3]; 1–10 mg/kg i.p.,did not identify any specific dose
same,REM sleep rebound after early suppression,[3]; 1–10 mg/kg i.p.,rebound did not reach statistical significance
same,Percent time in Cataplexy across the 6-h recording,"[3]; all 3 doses (1, 3, 10 mg/kg i.p.)",reduced Cataplexy across the 6-h period
same,Cumulative time in Cataplexy,[3]; all 3 doses i.p.,cumulative suppression of Cataplexy
same,"Wake bout duration, treatment effect",[3]; all doses i.p.,significant treatment effects
same,REM/NREM ratio,[3]; i.p.,unchanged
same,Number of NREM bouts,"[3]; first hour post-dosing, only middle and high doses i.p.",reduced the number of NREM bouts
same,Hourly amount of NREM sleep,"[3]; first hour, 1–10 mg/kg i.p.",dose-related changes
same,Hourly amount of REM sleep,"[3]; first hour, 1–10 mg/kg i.p.",dose-related changes
same,Hourly amount of Wake,"[3]; first hour, 1–10 mg/kg i.p.",dose-related changes
same,Number of Wake bouts,"[3]; first hour, 1–10 mg/kg i.p.",dose-related effect
same,Reduction in hourly Cataplexy levels,"[3]; first hour, 1–10 mg/kg i.p.",did not reach statistical significance
same,Wake bout duration,[3]; all doses i.p.,increased Wake bout duration
same,Compensatory NREM sleep after increased wakefulness,[3]; i.p.,no compensatory increase in NREM sleep
same,Suppression of cumulative REM sleep,[3]; lower doses i.p.,limited to the first post-dosing hour
same,Number of REM bouts,[3]; only 10 mg/kg i.p.,reduced the number of REM bouts
same,Latency to NREM sleep,[3]; only 3 and 10 mg/kg i.p. (not 1 mg/kg),delayed NREM
same,Number of Cataplexy bouts,[3]; only the two highest concentrations i.p.,effective during the first and later hours
same,Number of Wake bouts,"[3]; second hour, only 10 mg/kg i.p.",reduced the number of Wake bouts
same,High gamma EEG power during Wake across the entire recording period,"[4]; 10 mg/kg i.p., p = 0.04",significantly increased high gamma
same,Waking EEG low and high gamma power,"[4]; ZT13, 3 mg/kg i.p.",significantly increased
same,NREM EEG alpha and high gamma power,"[4]; ZT14, 10 mg/kg i.p.",significant reductions
same,NREM EEG high gamma power,"[4]; ZT15, 10 mg/kg i.p.",reduction of high gamma continued into ZT15
same,"Waking EEG power in alpha, low gamma and high gamma","[4]; first post-dosing hour, 10 mg/kg i.p.",significantly increased power in all three of these bands
same,Number of running bouts,[5]; 3 and 10 mg/kg i.p.,more running bouts
same,Gross motor activity,"[5]; ZT15, highest dose i.p.",reduced gross motor activity
same,Gross motor activity,[5]; [15],significantly increased motor activity
same,Running wheel activity,[5]; [15],significantly increased running wheel activity
same,Subcutaneous temperature (Tsc),[5]; [15],significantly increased Tsc

# Reference: publication PMC10356740 (Journal of sleep research, 2023)
